Experimental data of several laboratories.
Protocols differ between the studies behind these lines.
Target: Acetylcholinesterase (ACHE, Homo sapiens, UniProt P22303)
Observed: enzyme activity
Action: inhibitor

| SMILES | technique | pH | IC50 [nM] |
| --- | --- | --- | --- |
| CCC(CC)CSc1ccccc1OC(=O)NC | Ellman | – | 5130 |
| C=CCn1c2cc(OC(=O)CCCCN3CCN(Cc4ccc(C(F)(F)F)cc4)CC3)ccc2c2ccnc(C)c21 | Ellman | – | 122 |
| C#CCNc1nc(NCCCC2CCN(Cc3ccccc3)CC2)c(C#N)cc1C#N | Ellman | – | 1 |
| Cc1cc(O)nc(O)n1 | Ellman | – | 191 |
| C=CCn1c2cc(OC(=O)CCCCN3CCN(Cc4ccc(F)cc4)CC3)ccc2c2ccnc(C)c21 | Ellman | – | 89.4 |
| C#CCN(C)c1nc(NCCCCC2CCN(Cc3ccccc3)CC2)c(C#N)c(-c2ccccc2)c1C#N | Ellman | – | 25 |
| CNC(=O)Oc1cccc2c1OC(C)(C)C2 | Ellman | – | 38 |
| C=CCn1c2cc(OC(=O)CCCCN3CCN(Cc4ccc(C)cc4)CC3)ccc2c2ccnc(C)c21 | Ellman | – | 12.6 |
| CCOP(=O)(OCC)Oc1ccc2c(C)c(Cl)c(=O)oc2c1 | Ellman | – | 111 |
| O=c1[nH]cc(CO)c(=O)[nH]1 | Ellman | – | 205 |
| c1cc(CN2CCCCC2)cc(OCCCNc2nc3ccccc3s2)c1 | – | – | 22600 |
| C=CCn1c2cc(OC(=O)CCCCN3CCN(Cc4ccccc4C)CC3)ccc2c2ccnc(C)c21 | Ellman | – | 15.7 |
| c1ccc2c(c1)[I+]c1ccccc1-2 | – | – | 16100 |
| COc1cc2c3cc1Oc1cc(ccc1O)C[C@@H]1c4c(cc(OC)c(O)c4Oc4ccc(cc4)C[C@@H]3N(C)CC2)CC[N+]1(C)C | Ellman | – | 57600 |
| CCOP(=S)(OCC)O/N=C(\C#N)c1ccccc1 | – | – | 22600 |
| CN1CCN(CCCCOc2ccc3occc(=O)c3c2)CC1 | Ellman | pH 7.4 | 6430 |
| C=CCn1c2cc(OC(=O)CCCCN3CCN(Cc4ccccc4)CC3)ccc2c2ccnc(C)c21 | Ellman | – | 58.8 |
| O=C(NCCCNc1c2c(nc3ccccc13)CCCC2)c1ccccc1O | Ellman | – | 1020 |
| C#CCNc1nc(NCCCCC2CCN(Cc3ccccc3)CC2)c(C#N)c(-c2ccccc2)c1C#N | Ellman | – | 6 |
| CS(=O)(=O)n1cc(Br)c(=O)[nH]c1=O | Ellman | – | 111 |
| C[C@@H]1CCCN1CCCCOc1ccc2occc(=O)c2c1 | Ellman | pH 7.4 | 8620 |
| C=CCn1c2cc(OC(=O)CCCCN3CCN(Cc4ccccc4C(F)(F)F)CC3)ccc2c2ccnc(C)c21 | Ellman | – | 48.4 |
